For 43 molecules, activity change, negative = activation results are on record in PubChem BioAssay AID489031 (Sanford-Burnham Center for Chemical Genomics, 2010).

The campaign covered roughly 330,000 compounds. About 1,000 (0.3%) were called active. The full list was thinned out, with actives kept by preference. Unmarked numbers belong to inactive results.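 How the source made its calls: active means activity change at or below -40% at 20 µM; inactive means the rest.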

Apoptotic protease-activating factor 1 (Homo sapiens), sequence (O14727 whole entry, looked up): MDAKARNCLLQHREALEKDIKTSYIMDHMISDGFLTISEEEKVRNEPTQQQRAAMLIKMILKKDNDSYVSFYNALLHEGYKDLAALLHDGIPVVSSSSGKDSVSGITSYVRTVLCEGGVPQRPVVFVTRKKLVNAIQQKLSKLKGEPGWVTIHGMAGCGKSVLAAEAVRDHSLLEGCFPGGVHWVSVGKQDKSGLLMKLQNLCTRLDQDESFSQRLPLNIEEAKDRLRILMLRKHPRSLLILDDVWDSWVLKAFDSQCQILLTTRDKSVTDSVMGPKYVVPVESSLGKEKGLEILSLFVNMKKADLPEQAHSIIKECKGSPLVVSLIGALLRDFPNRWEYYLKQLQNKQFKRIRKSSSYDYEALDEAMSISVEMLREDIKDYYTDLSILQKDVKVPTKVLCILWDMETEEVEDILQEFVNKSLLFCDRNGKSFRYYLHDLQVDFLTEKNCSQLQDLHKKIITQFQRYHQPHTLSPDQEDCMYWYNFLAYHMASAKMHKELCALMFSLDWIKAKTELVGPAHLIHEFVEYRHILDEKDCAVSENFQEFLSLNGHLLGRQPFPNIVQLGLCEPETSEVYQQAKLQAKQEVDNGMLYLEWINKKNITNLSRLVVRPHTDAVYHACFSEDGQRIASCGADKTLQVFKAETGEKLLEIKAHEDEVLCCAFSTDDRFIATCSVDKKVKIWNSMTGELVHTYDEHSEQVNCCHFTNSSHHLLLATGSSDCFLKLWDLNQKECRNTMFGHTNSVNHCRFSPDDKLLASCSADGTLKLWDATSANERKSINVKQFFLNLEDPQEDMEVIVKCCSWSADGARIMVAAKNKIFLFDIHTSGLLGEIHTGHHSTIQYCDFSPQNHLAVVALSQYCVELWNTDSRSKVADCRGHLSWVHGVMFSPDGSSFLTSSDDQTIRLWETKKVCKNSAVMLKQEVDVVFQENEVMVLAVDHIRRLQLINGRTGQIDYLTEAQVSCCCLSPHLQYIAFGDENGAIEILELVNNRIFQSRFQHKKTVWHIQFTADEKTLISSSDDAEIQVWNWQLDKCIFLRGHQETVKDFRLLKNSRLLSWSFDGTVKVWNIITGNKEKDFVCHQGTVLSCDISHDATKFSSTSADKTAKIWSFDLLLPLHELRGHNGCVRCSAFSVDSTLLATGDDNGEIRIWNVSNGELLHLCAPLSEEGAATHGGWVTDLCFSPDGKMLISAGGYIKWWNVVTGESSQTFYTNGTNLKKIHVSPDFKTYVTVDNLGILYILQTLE

This assay has as its target Apoptotic protease-activating factor 1 (Homo sapiens) (UniProt O14727). In words: activators of human Apaf-1 apoptosome, primary screen, biochemical, DEVD-Rh110 fluorescence, uHTS (AID 489031). The following applies: Apaf-1 apoptosome caspase-3 activation, at 20 µM, hits give low values. The gist of the method: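 system = biochemical Apaf-1 apoptosome reconstitution | buffer or medium = 20 mM HEPES pH 7.5 with CHAPS, BSA | also added = dATP and cytochrome c as apoptosome triggers, (Z-DEVD)2-Rh110 substrate | incubation = 30 min compound preincubation and 50 min reaction, both room temperature | measured by = fluorescence, 540 nm emission, 480 nm excitation | read-out basis = Caspase-3 cleavage activity downstream of Apaf-1 activation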
`COc1ccccc1OCC(=O)Nc1c2c(nn1-c1ccc(F)cc1)CS(=O)(=O)C2`: the activity change, negative = activation was -88% (active).

Take `O=S(=O)(Nc1ccc(O)c2ccccc12)c1ccc(OC(F)(F)F)cc1`: the activity change, negative = activation was 60.9%.

Take `C=CC1=C(C(=O)O)N2C(=O)[C@@H](NC(=O)/C(=N/OCC(=O)O)c3csc(N)n3)[C@H]2SC1`: the activity change, negative = activation is -112% (active).

`C(=N/Nc1cc(N2CCOCC2)nc(N2CCOCC2)n1)/c1ccccc1`: the activity change, negative = activation was 76.5%.

With `CCn1cc(CN2CCC(C(=O)Nc3cccc(-c4cccc(Cl)c4)c3)CC2)c(C)n1`, the activity change, negative = activation is 40.5%.

For the molecule `O=C(CCc1ccccc1)NNC(=O)c1ccc(Br)cc1`, the activity change, negative = activation is -96.1% (active).

Regarding `O=C(Nc1ccccc1F)c1ccccc1-c1ccccc1`, the activity change, negative = activation is -42.2% (active).

In the case of `C#CCOCCOCCOCCNc1nc(N2CCN(C(=O)CCCCCCCCCCNC(=O)[C@H]([C@@H](C)CC)n3cc(CCCCN=C(N)N)nn3)CC2)nc(N2CCN(C(=O)CCCCCCCCCCNC(=O)[C@H](CO)n3cc(CCCSC)nn3)CC2)n1`, the activity change, negative = activation was 59.2%.

As for `COc1cc(C(=O)NCc2nnc(SCC(=O)Nc3nc4ccc(C)cc4s3)o2)cc(OC)c1OC`, the activity change, negative = activation was -87.4% (active).

Turning to `CC(C)N1CCC(NC(=O)Nc2ccccc2)CC1`, the activity change, negative = activation was -331% (active).

With `O=C(CSc1ccc(-c2ccc(-n3cccn3)cc2)nn1)Nc1ccc([N+](=O)[O-])cc1`, the activity change, negative = activation is -70.1% (active).

As for `Cc1[nH][nH]c(=O)c1C(c1ccc(-c2ccc(Cl)cc2)o1)c1c(C)[nH][nH]c1=O`, the activity change, negative = activation is 85.8%.

Consider `Cc1cc(NC(=O)c2cccc(N3C(=O)CCC3=O)c2)no1`, for which the activity change, negative = activation was -110% (active).

Turning to `CCOc1c(Br)cc(/C=C2\C(=O)N(CCC#N)N=C2C)cc1OC`, the activity change, negative = activation is 75.9%.

Take `CCOCCCNC(=O)c1c[nH]c2cc(C)ccc2c1=O`: the activity change, negative = activation was -152% (active).

As for `CC1=NN(c2ccc(Cl)c(C(=O)O)c2)C(=O)/C1=C/c1ccc(-c2ccccc2[N+](=O)[O-])o1`, the activity change, negative = activation was 42.9%.

Turning to `O=C(CN1C(=O)C2C3C=CC(C3)C2C1=O)NCCc1ccccc1Cl` (stereo not drawn), the activity change, negative = activation was -99.8% (active).

On to `O=C1NNC(c2ccccc2)=N/C1=C\c1ccc(Cl)cc1`, for which the activity change, negative = activation was 50.6%.

Consider `CC1COc2ccccc2N1C(=O)c1cccnc1Cl` (stereo not drawn), for which the activity change, negative = activation is -62.8% (active).

With `COC(=O)[C@H]1[C@H]2C[C@H]3c4[nH]c5ccccc5c4CCN3C[C@@H]2CC[C@@H]1O`, the activity change, negative = activation is 13.4%.

Turning to `CCc1ccc(CNC(=O)C2CCN(c3nnc(C)c4c(C)n(-c5ccc(C)cc5)nc34)CC2)cc1`, the activity change, negative = activation is 42.3%.

Take `CC1CC(=S)Nc2ccccc2N1Cc1ccccc1` (stereo not drawn): the activity change, negative = activation is 41.4%.

On to `COc1ccc(NC(=O)CN(Cc2ccccc2)S(C)(=O)=O)cc1OC`, for which the activity change, negative = activation is 40.8%.

Consider `CN(CCOc1ccc(CC2SC(=O)NC2=O)cc1)c1ccccn1` (stereo not drawn), for which the activity change, negative = activation is -0.067%.

Turning to `Clc1ccc(C2=CSC3=Nc4cccc5cccc(c45)N23)cc1`, the activity change, negative = activation was 90%.

Take `CC(C)c1ccccc1OCC(O)CN(CC(O)COc1cccc2ccccc12)C(C)C` (stereo not drawn): the activity change, negative = activation was 57.3%.

As to `COCC(C)OC(=O)c1c(N)n(CCCN2CCOCC2)c2nc3ccccc3nc12` (stereo not drawn), the activity change, negative = activation was 50.9%.

As for `CN(C)S(=O)(=O)c1ccc(C(=O)NCCN=C2NS(=O)(=O)c3ccccc32)cc1`, the activity change, negative = activation is -486% (active).

As for `COc1ccc(OCCCC(=O)NCCc2ccccc2)cc1`, the activity change, negative = activation is -144% (active).

Consider `COc1cccc(-c2sc3ccc(OC)cc3c2-c2ccc(OCCN3CCCCC3)cc2)c1`, for which the activity change, negative = activation was 61.8%.

With `COc1ccc(C(CNC(=O)c2ccc(S(=O)(=O)Nc3ccccc3F)cc2)N(C)C)cc1` (stereo not drawn), the activity change, negative = activation is 56.5%.

Regarding `CC(=O)N(C1=C(Cl)C(=O)c2ccccc2C1=O)c1ccc(C(=O)O)cc1`, the activity change, negative = activation was 89%.

On to `Cc1ccc(-c2ccc(/C=N/NC(=O)CN3CCOCC3)o2)cc1[N+](=O)[O-]`, for which the activity change, negative = activation is 73.9%.

Regarding `CN(C)CCCN(C(=O)c1ccc(S(=O)(=O)N2CCCCCC2)cc1)c1nc2ccc(Br)cc2s1`, the activity change, negative = activation was 60.4%.

With `CCOCCc1c(O)nc(SCC(=O)NCc2ccco2)[nH]c1=O`, the activity change, negative = activation is -133% (active).

Consider `Oc1c(C=Nc2cccc3nsnc23)ccc2ccccc12`, for which the activity change, negative = activation is 95.8%.

`c1ccc(CSc2nnc(-c3ccco3)c(-c3ccco3)n2)cc1`: the activity change, negative = activation is 49.6%.

In the case of `C[C@@H](CN1CCC[C@H]1CN1C(N)=NC[C@@H]1Cc1ccccc1)N1C[C@@H](Cc2ccccc2)N(CCCC2CCCC2)C1=N`, the activity change, negative = activation was 70.9%.

With `CCCCN(CCCC)CCC(O)c1cc2c(Cl)cc(Cl)cc2c2cc(C(F)(F)F)ccc12` (stereo not drawn), the activity change, negative = activation was 48.9%.

On to `CCN1C(=O)c2cccc3c(N)ccc1c23`, for which the activity change, negative = activation was 97.1%.

On to `NC[C@H](Cc1ccccc1)NCCc1cc(C(F)(F)F)cc(C(F)(F)F)c1`, for which the activity change, negative = activation was 60.8%.

Consider `OC(CNCC1CCCO1)Cn1c2ccc(Br)cc2c2cc(Br)ccc21` (stereo not drawn), for which the activity change, negative = activation is 43.4%.

Turning to `COCCn1nnnc1C(c1cc2ccc(OC)cc2[nH]c1=O)N1CCc2ccccc2C1` (stereo not drawn), the activity change, negative = activation is 56.8%.
